Assay results gathered from unrelated publications.
Protocols differ between the studies behind these lines.
EGFR G719C: Epidermal growth factor receptor (EGFR, Homo sapiens, UniProt P00533, G719C)
EGFR: Epidermal growth factor receptor (EGFR, Homo sapiens, UniProt P00533)
EGFR L858R: Epidermal growth factor receptor (EGFR, Homo sapiens, UniProt P00533, L858R)
EGFR del752-759: Epidermal growth factor receptor (EGFR, Homo sapiens, UniProt P00533, del752-759)
EGFR del746-750: Epidermal growth factor receptor (EGFR, Homo sapiens, UniProt P00533, del746-750)
EGFR L861Q: Epidermal growth factor receptor (EGFR, Homo sapiens, UniProt P00533, L861Q)
EGFR T790M: Epidermal growth factor receptor (EGFR, Homo sapiens, UniProt P00533, T790M)
EGFR A750P/del747-749: Epidermal growth factor receptor (EGFR, Homo sapiens, UniProt P00533, A750P/del747-749)
EGFR L858R/T790M: Epidermal growth factor receptor (EGFR, Homo sapiens, UniProt P00533, L858R/T790M)

SMILES | target | test | setting | remaining binding [%]
CCS(=O)(=O)c1cc2cc(C[C@@](O)(CC(C)(C)c3ccc(F)cc3C(N)=O)C(F)(F)F)[nH]c2cn1 | Epidermal growth factor receptor (EGFR, Homo sapiens, UniProt P00533, del747-750/T751S) | cell-free assay, competition with immobilised ligand | 1 µM | 93
COc1cnc(Nc2cccc(S(N)(=O)=O)c2)nc1N1CCN(c2ccccc2)CC1 | EGFR G719C | binding, competition with immobilised ligand | 1 µM | 100
CC1CCCN1c1nccc(-c2cnn3ncccc23)n1 (stereo not shown) | Epidermal growth factor receptor (EGFR, Homo sapiens, UniProt P00533, G719S) | binding | 1 µM | 100
O=C(c1ccc(Nc2ncc(Cl)c(-c3ccc(Cl)s3)n2)cc1)N1CCC(N2CCCC2)CC1 | EGFR | binding, competition with immobilised ligand | 1 µM | 86
COc1cc(-c2cn(C3CCc4c(F)cccc4N(CC(F)(F)F)C3=O)nn2)ccc1-n1cnc(C)c1 (stereo not shown) | EGFR L858R | cell-free assay, competition with immobilised ligand | 1 µM | 100
O=C(NCCCN1CCOCC1)c1ccc(Nc2ncc(Cl)c(-c3ccc(Cl)s3)n2)cc1 | EGFR L858R | binding, competition with immobilised ligand | 1 µM | 82
Cc1cnn2ncc(-c3ccnc(N(C)C)n3)c2c1 | EGFR del752-759 | binding | 1 µM | 100
CC(C)CC(=O)N1CCc2nc(-c3ccc(Br)cc3)nc(N(C)Cc3ccccc3)c2C1 | EGFR del746-750 | cell-free assay, competition with immobilised ligand | 0.1 µM | 100
Nc1ncc2c(n1)-c1c([nH]c3ccc(C#CC4CC4)cc13)CCCC2 | EGFR | binding, competition with immobilised ligand | 1 µM | 80
O=C(NCCCN1CCOCC1)c1ccc(Nc2nccc(-c3cc4ccccc4s3)n2)cc1 | EGFR L861Q | binding, competition with immobilised ligand | 1 µM | 99
c1cncc(-c2cccc(Nc3nccc(NC4CCCCC4)n3)c2)c1 | EGFR T790M | binding, competition with immobilised ligand | 10 µM | 33
c1ccc(N2CCN(Cc3nc4ccccc4[nH]3)CC2)nc1 | EGFR A750P/del747-749 | cell-free assay, competition with immobilised ligand | 1 µM | 100
CN(c1nccc(-c2cnn3ncccc23)n1)C1CC1 | EGFR T790M | binding | 1 µM | 100
Cc1c(C(=O)O)cc(-c2ccc(C3CCNCC3)cc2)c2ccc(-c3ccc(C(F)(F)F)cc3)cc12 | EGFR L861Q | cell-free assay, competition with immobilised ligand | 1 µM | 100
CNC(=O)[C@@H]1CC[C@@H](n2c(-c3ccc4cnccc4c3)nc3ccc(C(=O)NCc4cccc(C(N)=O)c4)cc32)C1 | EGFR L858R/T790M | binding, competition with immobilised ligand | 1 µM | 92
O=C(Nc1c[nH]nc1C(=O)NC1CCNCC1)c1cc(F)cc(F)c1 | EGFR L858R/T790M | binding, competition with immobilised ligand | 1 µM | 100
CO[C@@H](C)c1c(Nc2ccc([C@H](N(C)C(=O)C3CCS(=O)(=O)CC3)C(F)(F)F)cc2)cnc2cc(Cl)nn12 | EGFR T790M | cell-free assay, competition with immobilised ligand | 1 µM | 90
COc1cnc(Nc2cccc(S(N)(=O)=O)c2)nc1N1CCN(c2ccccc2)C(=O)C1 | EGFR del746-750 | binding, competition with immobilised ligand | 1 µM | 96
O=C(c1ccc(Nc2nccc(-c3cc4ccccc4s3)n2)cc1)N1CCC(N2CCCC2)CC1 | EGFR A750P/del747-749 | binding, competition with immobilised ligand | 1 µM | 100
CN(C)c1ncc(F)c(-c2cnn3ncccc23)n1 | EGFR L858R/T790M | binding | 1 µM | 74
O=C(c1ccc(Nc2ncc(Cl)c(-c3cc4ccccc4s3)n2)cc1)N1CCC(N2CCCC2)CC1 | EGFR | binding, competition with immobilised ligand | 1 µM | 90
C[C@@H]1CCN(c2nccc(-c3cnn4ncccc34)n2)C1 | EGFR T790M | binding | 1 µM | 79
CCN1CCN(Cc2ccc(C(=O)Nc3ccc(C)c(Oc4ccc5c(c4)CC(=O)N5)c3)cc2C(F)(F)F)CC1 | EGFR L858R | binding, competition with immobilised ligand | 1 µM | 100
CN(c1ccnc(CNc2nc(Nc3ccc4c(c3)CC(=O)N4)ncc2C(F)(F)F)n1)S(C)(=O)=O | EGFR del752-759 | cell-free assay, competition with immobilised ligand | 1 µM | 76
O=C(NCC1CCOCC1)c1n[nH]cc1NC(=O)c1c(F)cccc1F | EGFR del752-759 | binding, competition with immobilised ligand | 1 µM | 100
CN(C)c1nccc(-c2cnc3ncccn23)n1 | EGFR G719C | binding | 1 µM | 100
Nc1cnc(N2CCc3cc(S(=O)(=O)Nc4c(F)cc(Cl)cc4F)cc(N4CCCC4=O)c32)nc1 | EGFR | cell-free assay, competition with immobilised ligand | 1 µM | 82
Cc1cnc(Nc2ccc(C(=O)N3CCC(N4CCCC4)CC3)cc2)nc1-c1cc2ccccc2s1 | EGFR del752-759 | binding, competition with immobilised ligand | 1 µM | 84
